{"source": "ChEMBL document CHEMBL4304781", "about": "“Development of Highly Selective Pyrimidine-Based Aldosterone Synthase (CYP11B2) Inhibitors” (ACS Med Chem Lett, 2019)", "key": {"[1]": {"target": "T1, Cytochrome P450 11B2, mitochondrial (Homo sapiens, UniProt P19099)", "T1 sequence (P19099 whole entry)": "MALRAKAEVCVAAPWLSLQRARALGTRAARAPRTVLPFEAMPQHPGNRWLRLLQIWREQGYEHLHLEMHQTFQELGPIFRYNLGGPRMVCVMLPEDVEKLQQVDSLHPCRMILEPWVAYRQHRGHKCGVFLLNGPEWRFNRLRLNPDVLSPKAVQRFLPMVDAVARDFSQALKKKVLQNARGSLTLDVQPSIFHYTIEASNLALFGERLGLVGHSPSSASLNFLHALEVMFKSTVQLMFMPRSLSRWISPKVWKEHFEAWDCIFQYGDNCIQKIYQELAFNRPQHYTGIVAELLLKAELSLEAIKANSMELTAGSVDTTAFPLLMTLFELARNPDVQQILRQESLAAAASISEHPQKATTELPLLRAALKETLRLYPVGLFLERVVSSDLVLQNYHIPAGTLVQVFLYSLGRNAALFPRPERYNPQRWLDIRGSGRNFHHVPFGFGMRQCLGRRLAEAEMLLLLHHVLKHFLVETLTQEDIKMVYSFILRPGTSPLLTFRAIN", "test": "Inhibition of human recombinant CYP11B2 using deoxycorticosterone as substrate incubated for 90 mins by cell-based HPLC analysis", "summary_of_the_method": "(§1)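 Recombinant human CYP11B2 or CYP11B1. Substrate and product steroids both monitored by HPLC-MS. Selectivity taken as CYP11B1 IC50 / CYP11B2 IC50.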"}, "Homo sapiens": {"organism": "Homo sapiens", "test": "Selectivity index, ratio of IC50 for human recombinant CYP11B1 to IC50 for human recombinant CYP11B2", "summary_of_the_method": "as §1"}, "[2]": {"target": "T2, Cytochrome P450 11B1, mitochondrial (Homo sapiens, UniProt P15538)", "T2 sequence (P15538 whole entry)": "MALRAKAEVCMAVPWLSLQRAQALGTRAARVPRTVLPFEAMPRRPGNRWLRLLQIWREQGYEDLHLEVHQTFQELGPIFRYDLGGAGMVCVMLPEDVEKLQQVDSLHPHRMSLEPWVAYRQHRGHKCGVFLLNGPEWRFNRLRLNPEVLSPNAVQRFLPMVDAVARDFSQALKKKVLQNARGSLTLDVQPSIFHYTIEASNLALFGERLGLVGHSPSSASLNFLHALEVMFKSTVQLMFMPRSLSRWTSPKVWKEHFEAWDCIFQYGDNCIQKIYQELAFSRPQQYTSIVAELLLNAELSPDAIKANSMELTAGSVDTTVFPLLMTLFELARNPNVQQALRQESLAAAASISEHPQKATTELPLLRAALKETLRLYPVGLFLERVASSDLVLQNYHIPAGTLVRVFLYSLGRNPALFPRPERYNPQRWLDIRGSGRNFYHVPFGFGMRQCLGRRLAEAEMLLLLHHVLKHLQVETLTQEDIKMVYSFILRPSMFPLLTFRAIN", "test": "Inhibition of human recombinant CYP11B1 using deoxycortisol as substrate incubated for 60 mins by cell-based HPLC analysis", "type": "ADME", "summary_of_the_method": "as §1"}, "[3]": {"test": "Stability in cynomolgus monkey liver microsomes assessed as parent compound remaining at 1 uM measured after 65 mins by LC/MS-MS analysis", "type": "ADME, Macaca fascicularis, Microsome", "conditions": "read-out: Stability", "summary_of_the_method": "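Parent compound percentage remaining after 65 min incubation with cynomolgus monkey liver microsomes.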"}, "[4]": {"test": "Half life in cynomolgus monkey at 1 mg/kg, po measured after 24 or 72 hrs", "type": "ADME, organism-based, Macaca fascicularis", "conditions": "in vivo", "summary_of_the_method": "(§2)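 Male cynomolgus monkeys dosed orally at 1 mg/kg in 0.5% CMC, 0.1% Tween-80, 1% DMSO. Plasma drug concentrations followed out to 24 or 72 h. Cmax, Tmax, AUC0-24 and t1/2 derived from plasma levels.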"}, "[5]": {"test": "AUC (0 to 24 hrs) in cynomolgus monkey at 1 mg/kg, po measured after 24 or 72 hrs", "type": "ADME, organism-based, Macaca fascicularis", "set-up": "time < 24 hr, dose 1 mg/kg, route oral", "conditions": "in vivo", "summary_of_the_method": "as §2"}, "[6]": {"test": "Thermodynamic solubility in phosphate free buffer pH 7.4 incubated for 24 hrs by HPLC/LCMS-MS based shake flask method", "type": "physicochemical", "conditions": "read-out: Therm_solubility"}, "[7]": {"test": "Tmax in cynomolgus monkey at 1 mg/kg, po measured after 24 or 72 hrs", "type": "ADME, organism-based, Macaca fascicularis", "conditions": "in vivo", "summary_of_the_method": "as §2"}, "[8]": {"test": "Cmax in cynomolgus monkey at 1 mg/kg, po measured after 24 or 72 hrs", "type": "ADME, organism-based, Macaca fascicularis", "set-up": "dose 1 mg/kg, route oral", "conditions": "in vivo", "summary_of_the_method": "as §2"}}, "data": [{"compound": "CC(F)(F)c1ncncc1-c1nc2cc(F)c(F)cc2n1C1CC1", "values": [{"measurement": "IC50", "setting": "[1]", "value": 0.05, "unit": "µM"}, {"measurement": "Ratio IC50", "setting": "Homo sapiens", "value": 114}, {"measurement": "IC50", "setting": "[2]", "value": 5.72, "unit": "µM"}]}, {"compound": "Fc1cc2nc(-c3cncnc3)n(C3CC3)c2cc1F", "values": [{"measurement": "IC50", "setting": "[1]", "value": 0.022, "unit": "µM"}, {"measurement": "remaining at 65 min, 1 µM", "setting": "[3]", "value": 98, "unit": "%"}, {"measurement": "Ratio IC50", "setting": "Homo sapiens", "value": 103}, {"measurement": "IC50", "setting": "[2]", "value": 2.27, "unit": "µM"}]}, {"compound": "CC(C)c1ncncc1-c1nc2cc(F)c(F)cc2n1C1CC1", "values": [{"measurement": "IC50", "setting": "[1]", "value": 0.005, "unit": "µM"}, {"measurement": "remaining at 65 min, 1 µM", "setting": "[3]", "value": 80, "unit": "%"}, {"measurement": "Ratio IC50", "setting": "Homo sapiens", "value": 381}, {"measurement": "IC50", "setting": "[2]", "value": 1.91, "unit": "µM"}]}, {"compound": "Fc1ccc2nc(-c3cncnc3)n(C3CC3)c2c1", "values": [{"measurement": "Ratio IC50", "setting": "Homo sapiens", "value": 136}]}, {"compound": "Fc1ccc2nc(-c3cnccn3)n(C3CC3)c2c1", "values": [{"measurement": "IC50", "setting": "[1]", "value": 0.541, "unit": "µM"}, {"measurement": "Ratio IC50", "setting": "Homo sapiens", "value": "> 18"}, {"measurement": "IC50", "setting": "[2]", "value": "> 10", "unit": "µM"}]}, {"compound": "N#Cc1ncncc1-c1nc2cc(F)c(F)cc2n1C1CC1", "values": [{"measurement": "IC50", "setting": "[1]", "value": 0.013, "unit": "µM"}, {"measurement": "remaining at 65 min, 1 µM", "setting": "[3]", "value": 85, "unit": "%"}, {"measurement": "Ratio IC50", "setting": "Homo sapiens", "value": 383}, {"measurement": "IC50", "setting": "[2]", "value": 4.99, "unit": "µM"}]}, {"compound": "Fc1ccc2nc(-c3cn[nH]c3)n(C3CC3)c2c1", "values": [{"measurement": "IC50", "setting": "[1]", "value": 0.782, "unit": "µM"}, {"measurement": "Ratio IC50", "setting": "Homo sapiens", "value": 2}, {"measurement": "IC50", "setting": "[2]", "value": 1.67, "unit": "µM"}]}, {"compound": "Fc1ccc2nc(-c3cnco3)n(C3CC3)c2c1", "values": [{"measurement": "IC50", "setting": "[1]", "value": "> 10", "unit": "µM"}, {"measurement": "IC50", "setting": "[2]", "value": "> 10", "unit": "µM"}]}, {"compound": "Fc1ccc2nc(-n3ccnn3)n(C3CC3)c2c1", "values": [{"measurement": "IC50", "setting": "[1]", "value": 1.06, "unit": "µM"}, {"measurement": "Ratio IC50", "setting": "Homo sapiens", "value": 8.5}, {"measurement": "IC50", "setting": "[2]", "value": 9.07, "unit": "µM"}]}, {"compound": "N#Cc1ccc2nc(-c3cncnc3C(F)(F)F)n(C3CC3)c2n1", "values": [{"measurement": "half-life", "setting": "[4]", "value": 5.3, "unit": "h"}, {"measurement": "IC50", "setting": "[1]", "value": 0.024, "unit": "µM"}, {"measurement": "AUC(0-t) at 24 h", "setting": "[5]", "value": 10.1, "unit": "µM·h"}, {"measurement": "solubility thermodynamic at 24 h", "setting": "[6]", "value": 153, "unit": "µM"}, {"measurement": "Tmax", "setting": "[7]", "value": 0.5, "unit": "h"}, {"measurement": "Cmax", "setting": "[8]", "value": 1680, "unit": "nM"}, {"measurement": "remaining at 65 min, 1 µM", "setting": "[3]", "value": 87, "unit": "%"}, {"measurement": "Ratio IC50", "setting": "Homo sapiens", "value": 200}, {"measurement": "IC50", "setting": "[2]", "value": 4.81, "unit": "µM"}]}, {"compound": "Cc1ncncc1-c1nc2cc(F)c(F)cc2n1C1CC1", "values": [{"measurement": "half-life", "setting": "[4]", "value": 4.2, "unit": "h"}, {"measurement": "AUC(0-t) at 24 h", "setting": "[5]", "value": 3, "unit": "µM·h"}, {"measurement": "Tmax", "setting": "[7]", "value": 0.5, "unit": "h"}, {"measurement": "Cmax", "setting": "[8]", "value": 1260, "unit": "nM"}, {"measurement": "remaining at 65 min, 1 µM", "setting": "[3]", "value": 72, "unit": "%"}, {"measurement": "Ratio IC50", "setting": "Homo sapiens", "value": 244}]}]}
